Values after ≈ are worked out from the molar mass of the structure shown.
Columns and labels:
Staphylococcus aureus = assay: Antibacterial activity against Staphylococcus aureus ATCC 29213 after 18 hrs by broth microdilution method; format: functional
Outline: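 Broth microdilution. Exponential-phase bacteria grown in MHB at 37 °C, diluted to about 1 × 10^6 CFU/mL in MHB and mixed 1:1 with two-fold dilutions of peptide. MIC is the lowest concentration with no visible turbidity after 18 h at 37 °C. Controls were uninoculated broth and peptide-free culture. At least three repeats, duplicates each.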

Pseudomonas aeruginosa [1] = assay: Antibacterial activity against Pseudomonas aeruginosa ATCC 27853 after 18 hrs by broth microdilution method; format: functional
Outline: (§1)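 Broth microdilution in Mueller-Hinton broth. Exponential-phase bacteria (37 °C, 220 rpm shaking) were diluted to about 1 × 10^6 CFU/mL and mixed 1:1 with two-fold serial peptide dilutions. MIC is the lowest concentration with no visible turbidity after 18 h at 37 °C. Controls were uninoculated MHB and untreated culture. Run at least three times, two replicates each.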

Pseudomonas aeruginosa [2] = assay: Antibacterial activity against Pseudomonas aeruginosa CICC 10419 after 18 hrs by broth microdilution method; format: functional; outline: as §1
Pseudomonas aeruginosa [3] = assay: Antibacterial activity against Pseudomonas aeruginosa CICC 21625 after 18 hrs by broth microdilution method; format: functional; outline: as §1
Pseudomonas aeruginosa [4] = assay: Antibacterial activity against Pseudomonas aeruginosa CICC 21630 after 18 hrs by broth microdilution method; format: functional; outline: as §1
Pseudomonas aeruginosa [5] = assay: Antibacterial activity against ciprofloxacin-resistant Pseudomonas aeruginosa 11411 after 18 hrs by broth microdilution method; format: functional
Outline: (§2)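 Broth microdilution in Mueller-Hinton broth. Exponential-phase bacteria (37 °C, 220 rpm shaking) were diluted to about 1 × 10^6 CFU/mL and mixed 1:1 with two-fold serial peptide dilutions. Controls were uninoculated MHB and untreated culture. Run at least three times, two replicates each.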

Pseudomonas aeruginosa [6] = assay: Antibacterial activity against gentamicin-resistant Pseudomonas aeruginosa 11421 after 18 hrs by broth microdilution method; format: functional; settings: Pseudomonas aeruginosa, 11421, 18 h; outline: as §2
Pseudomonas aeruginosa [7] = assay: Antibacterial activity against ceftazidime-resistant Pseudomonas aeruginosa 11431 after 18 hrs by broth microdilution method; format: functional; outline: as §1
Pseudomonas aeruginosa [8] = assay: Antibacterial activity against Pseudomonas aeruginosa 21328 clinical isolate after 18 hrs by broth microdilution method; format: functional; settings: Pseudomonas aeruginosa, 21328, 18 h
Pseudomonas aeruginosa [9] = assay: Antibacterial activity against Pseudomonas aeruginosa 25349 clinical isolate after 18 hrs by broth microdilution method; format: functional
Pseudomonas aeruginosa [10] = assay: Antibacterial activity against Pseudomonas aeruginosa 26305 clinical isolate after 18 hrs by broth microdilution method; format: functional
RAW264.7 = assay: Cytotoxicity in mouse RAW264.7 cells after 24 hrs by MTT assay; format: cell-based; settings: raw264.7, 24 h
Escherichia coli = assay: microbe, parasite or virus in culture; settings: ATCC 25922, 18 h
Pseudomonas aeruginosa [11] = assay: Drug uptake in Pseudomonas aeruginosa ATCC 27853 treated with FITC-labeled compound at MIC after 30 mins by confocal fluorescence microscopy; format: ADME; settings: 0.5 h
Outline: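 Cells were pelleted at 5,000 g for 5 min, washed three times in PBS, smeared and imaged by confocal microscopy with 488 nm excitation.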

Lipopolysaccharide (LPS) = assay: Binding affinity to Pseudomonas aeruginosa ATCC 27853 LPS by SPR spectroscopic analysis
Outline: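 Biacore SPR. Peptides were amine-coupled to CM5 chips at 20 µg/mL in 10 mM acetate pH 6.0, giving about 1300 RU. LPS at 3.125–12.5 µg/mL in 20 mM Tris/100 mM NaCl pH 7.4 was flowed at 10 µL/min. Surfaces were regenerated with 50 mM NaOH plus 0.05% SDS. Three independent runs.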

Pseudomonas aeruginosa [12] = assay: Antibacterial activity against Pseudomonas aeruginosa ATCC 27853 assessed as induction of outer membrane permeabilization by measuring NPN uptake by spectrofluorophotometric analysis; format: functional
Outline: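 Exponential-phase cells were washed in HEPES pH 7.4 with 5 mM glucose and diluted to about 10^5 CFU/mL. NPN was added at 10 µM final, then peptide at varying concentrations. Fluorescence (ex 350/em 420 nm) was followed to plateau. Values are % NPN uptake relative to polymyxin B at 10 mg/L (100%). Three experiments, duplicates.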

Pseudomonas aeruginosa [13] = assay: Antibacterial activity against Pseudomonas aeruginosa ATCC 27853 assessed as induction of cytoplasmic membrane depolarization after 90 min incubation under dark condition by diSC3-5 dye-based fluorescence analysis; format: functional
Outline: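 Exponential-phase cells were washed three times in 5 mM HEPES (pH 7.4). diSC3-5 (0.4 µM final) and KCl (0.1 M final) were added, then the cells were incubated 90 min at 37 °C in the dark. Peptide at a range of concentrations was added and fluorescence followed at ex 622/em 670 nm. Three independent experiments, duplicates each.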

Pseudomonas aeruginosa [14] = assay: Antibacterial activity against Pseudomonas aeruginosa ATCC 27853 assessed as induction of membrane integrity disruption at MIC after 15 mins by PI-staining based flow cytometry (reference value: 4.7%)
[15] = Pseudomonas aeruginosa, 11411, 18 h
[16] = Pseudomonas aeruginosa, 11431, 18 h
[17] = Pseudomonas aeruginosa, 25349, 18 h
[18] = Pseudomonas aeruginosa, 26305, 18 h

Molecule | MIC (Staphylococcus aureus; ATCC 29213, 18 h) [mg/L] | MIC (Pseudomonas aeruginosa [1]; ATCC 27853, 18 h) [mg/L] | MIC (Pseudomonas aeruginosa [2]; CICC 10419, 18 h) [mg/L] | MIC (Pseudomonas aeruginosa [3]; CICC 21625, 18 h) [mg/L] | MIC (Pseudomonas aeruginosa [4]; CICC 21630, 18 h) [mg/L] | MIC (Pseudomonas aeruginosa [5]; [15]) [mg/L] | MIC (Pseudomonas aeruginosa [6]) [mg/L] | MIC (Pseudomonas aeruginosa [7]; [16]) [mg/L] | MIC (Pseudomonas aeruginosa [8]) [mg/L] | MIC (Pseudomonas aeruginosa [9]; [17]) [mg/L] | MIC (Pseudomonas aeruginosa [10]; [18]) [mg/L] | CC10 (RAW264.7) [mg/L] | MIC (Escherichia coli) [mg/L] | Activity (Pseudomonas aeruginosa [12]) | further results
CC(C)(O/N=C(\C(=O)N[C@@H]1C(=O)N2C(C(=O)[O-])=C(C[n+]3ccccc3)CS[C@H]12)c1csc(N)n1)C(=O)O [CEFTAZIDIME] | 16 (≈ 29.3 µM) | 2 (≈ 3.66 µM) | 32 (≈ 58.5 µM) | 32 (≈ 58.5 µM) | 8 (≈ 14.6 µM) | 32 (≈ 58.5 µM) | 32 (≈ 58.5 µM) | 256 (≈ 468 µM) | 256 (≈ 468 µM) | 64 (≈ 117 µM) | 128 (≈ 234 µM) | > 256 | 2 (≈ 3.66 µM) | – | –
O=C(O)c1cn(C2CC2)c2cc(N3CCNCC3)c(F)cc2c1=O [CIPROFLOXACIN] | 4 (≈ 12.1 µM) | 4 (≈ 12.1 µM) | – | – | 16 (≈ 48.3 µM) | – | 16 (≈ 48.3 µM) | – | – | – | – | – | – | – | –
CC[C@H](C)[C@H](NC(=O)CN)C(=O)NCC(=O)N[C@@H](C)C(=O)N[C@H](C(=O)N[C@@H](CC(C)C)C(=O)N[C@@H](CCCCN)C(=O)N[C@H](C(=O)N[C@@H](CC(C)C)C(=O)N[C@H](C(=O)N[C@H](C(=O)NCC(=O)N[C@@H](CC(C)C)C(=O)N1CCC[C@H]1C(=O)N[C@@H](C)C(=O)N[C@@H](CC(C)C)C(=O)N[C@H](C(=O)N[C@@H](CO)C(=O)N[C@@H](Cc1c[nH]c2ccccc12)C(=O)N[C@H](C(=O)N[C@@H](CCCCN)C(=O)N[C@@H](CCCNC(=N)N)C(=O)N[C@@H](CCCCN)C(=O)N[C@@H](CCCNC(=N)N)C(=O)N[C@@H](CCC(N)=O)C(=O)N[C@@H](CCC(N)=O)C(N)=O)[C@@H](C)CC)[C@@H](C)CC)[C@@H](C)O)[C@@H](C)O)C(C)C)C(C)C [MELITTIN] | – | – | – | – | – | – | – | – | – | – | – | 0.5 (≈ 0.176 µM) | – | – | Drug uptake (Pseudomonas aeruginosa [11]): Active; Activity (Lipopolysaccharide (LPS)): Dose-dependent effect
GENTAMICIN [listing 1 of 2 here] | – | – | – | – | – | – | – | – | – | – | – | > 256 | – | – | –
GENTAMICIN [listing 2 of 2 here] | – | – | – | – | – | – | – | – | – | – | – | – | – | – | MIC (Staphylococcus aureus): 1 mg/L; MIC (Pseudomonas aeruginosa [1]): 2 mg/L; MIC (Pseudomonas aeruginosa [2]): 16 mg/L; MIC (Pseudomonas aeruginosa [3]): 32 mg/L; MIC (Pseudomonas aeruginosa [4]): 8 mg/L; MIC (Pseudomonas aeruginosa [5]): 32 mg/L; MIC (Pseudomonas aeruginosa [7]): 8 mg/L; MIC (Pseudomonas aeruginosa [9]): 4 mg/L; MIC (Pseudomonas aeruginosa [10]): 2 mg/L
H-ARRARRRWRRRARRA-NH2 | 64 | 128 | 256 | 256 | 256 | 256 | 256 | 256 | 256 | 32 | 256 | > 256 | 64 | Dose-dependent effect | –
H-FRRFRRRWRRRFRRF-NH2 | 16 | 8 | 256 | 256 | 32 | 256 | 256 | 16 | 256 | 8 | 64 | 256 | 8 | Dose-dependent effect | –
H-LRRLRRRLRRLRRRWRRRLRRLRRRLRRL-OH | 16 | 8 | 4 | 8 | 4 | 8 | 16 | 8 | 8 | 8 | 16 | 128 | 8 | Dose-dependent effect | –
H-LRRLRRRWLRRLRRR-NH2 | 64 | 32 | 256 | 64 | 32 | 128 | 256 | 64 | 128 | 32 | 64 | > 256 | > 128 | Dose-dependent effect | Activity (Pseudomonas aeruginosa [13]): Dose-dependent effect; Activity (Pseudomonas aeruginosa [14]): 57%
H-LRRLRRRWRRRLRRL-NH2 | 16 | 16 | 32 | 16 | 16 | 32 | 32 | 16 | 32 | 8 | 32 | 256 | 16 | Dose-dependent effect | Activity (Pseudomonas aeruginosa [13]): Dose-dependent effect; Activity (Pseudomonas aeruginosa [14]): 93%
H-WRRWRRRWRRRWRRW-NH2 | 16 | 4 | 256 | 256 | 16 | 256 | 256 | 8 | 256 | 32 | 32 | 128 | 32 | Dose-dependent effect | –
